In brackets after ≈: the same amount, converted by molar mass.
What was measured:
Staphylococcus aureus [1] = assay: Antimicrobial activity against oxacillin- and methicillin-resistant Staphylococcus aureus isolate Sa-OXA-R2 after 18 to 24 hrs by alamar blue assay; type: functional
In short: (§1)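 Broth microdilution per NCCLS standard, Mueller-Hinton broth, 8-point twofold dilutions; exponentially growing cells at 5 10^5 cells/ml with compound, 18–24 h at 37 C; 20% Alamar blue added, fluorescence read; MIC90 taken as lowest concentration preventing at least 90% growth.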

Bacillus subtilis = assay: Antimicrobial activity against Bacillus subtilis ATCC 23857 after 18 to 24 hrs by alamar blue assay; type: functional
In short: (§2)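 Broth microdilution per NCCLS in Mueller-Hinton broth, 8-point twofold dilutions, 384-well format. Exponential-phase cells at 5 × 10^5 cells/ml incubated with compound 18–24 h at 37 °C, then 20% Alamar blue added and fluorescence read. MIC90 taken as the lowest concentration preventing at least 90% bacterial growth.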

Escherichia coli = assay: Antimicrobial activity against Escherichia coli ATCC […] after 18 to 24 hrs by alamar blue assay; type: functional; details: Escherichia coli; read-out: MIC; in short: as §2
Pseudomonas aeruginosa = assay: Antimicrobial activity against Pseudomonas aeruginosa ATCC 25619 after 18 to 24 hrs by alamar blue assay; type: functional; details: Pseudomonas aeruginosa, ATCC 25619; read-out: MIC; in short: as §2
Acinetobacter baumannii = assay: Antimicrobial activity against Acinetobacter baumannii ATCC 49139 after 18 to 24 hrs by alamar blue assay; type: functional; details: Acinetobacter baumannii, ATCC 49139; read-out: MIC; in short: as §2
[2] = system: Stenotrophomonas maltophilia; assay: Antimicrobial activity against Stenotrophomonas maltophilia ATCC 13637 after 18 to 24 hrs by alamar blue assay; type: functional; details: Stenotrophomonas maltophilia, ATCC 13637; read-out: MIC; in short: as §2
Serratia marcescens = assay: Antimicrobial activity against Serratia marcescens ATCC 14756 after 18 to 24 hrs by alamar blue assay; type: functional; details: Serratia marcescens, ATCC 14756; read-out: MIC; in short: as §2
[3] = system: Mycolicibacterium smegmatis; assay: Antimicrobial activity against Mycobacterium smegmatis BCRC 11565 after 18 to 24 hrs by alamar blue assay; type: functional; details: Mycolicibacterium smegmatis, BCRC 11565; read-out: MIC; in short: as §2
Staphylococcus aureus [4] = assay: Antimicrobial activity against methicillin-resistant Staphylococcus aureus isolate NTUH4722 after 18 to 24 hrs by alamar blue assay; type: functional; in short: as §1
Staphylococcus aureus [5] = assay: Antimicrobial activity against methicillin-resistant Staphylococcus aureus ATCC 33592 after 18 to 24 hrs by alamar blue assay; type: functional; details: Staphylococcus aureus, ATCC 33592; read-out: MIC; in short: as §1
Staphylococcus aureus [6] = assay: Antimicrobial activity against Staphylococcus aureus ATCC 29213 after 18 to 24 hrs by alamar blue assay

SMILES | MIC (Staphylococcus aureus [1]) [µg/mL] | MIC (Bacillus subtilis) [µg/mL] | MIC (Escherichia coli) [µg/mL] | MIC (Pseudomonas aeruginosa) [µg/mL] | MIC (Acinetobacter baumannii) [µg/mL] | MIC [2] [µg/mL] | MIC (Serratia marcescens) [µg/mL] | MIC [3] [µg/mL] | MIC (Staphylococcus aureus [4]) [µg/mL] | MIC (Staphylococcus aureus [5]) [µg/mL] | MIC (Staphylococcus aureus [6]) [µg/mL]
CCCc1cc(O)nc(N2NC(C)=CC2NC(=O)c2ccccc2F)n1 (stereo unspecified) | 1 (≈ 2.8 µM) | 0.25 (≈ 0.7 µM) | > 256 | > 256 | > 256 | > 256 | > 256 | 0.25 (≈ 0.7 µM) | 1 (≈ 2.8 µM) | 0.5 (≈ 1.4 µM) | 2 (≈ 5.6 µM)
O=C(CCN1C(=O)c2cccc3cccc(c23)C1=O)N1CCN(C/C=C/c2ccccc2)CC1 | 0.25 (≈ 0.551 µM) | 4 (≈ 8.82 µM) | > 256 | > 256 | > 256 | > 256 | > 256 | 4 (≈ 8.82 µM) | 4 (≈ 8.82 µM) | 1 (≈ 2.2 µM) | 0.5 (≈ 1.1 µM)
O=C1c2cc([N+](=O)[O-])cc3cc([N+](=O)[O-])cc(c23)C(=O)N1c1ccc(O)cc1 | 0.3 (≈ 0.791 µM) | 4 (≈ 10.5 µM) | > 256 | > 256 | > 256 | > 256 | > 256 | 4 (≈ 10.5 µM) | 2.5 (≈ 6.59 µM) | 2.5 (≈ 6.59 µM) | 2.5 (≈ 6.59 µM)
Cc1cccc(NS(=O)(=O)c2ccc3c(c2)NC(=O)C(C)S3)c1C (stereo unspecified) | 16 (≈ 44.1 µM) | < 0.03 | > 256 | > 256 | > 256 | > 256 | > 256 | > 64 | 16 (≈ 44.1 µM) | 64 (≈ 177 µM) | 2 (≈ 5.52 µM)
CCc1c(C)nc(N2NC(C)=CC2NC(=O)c2ccccc2I)nc1O (stereo unspecified) | 0.5 (≈ 1.07 µM) | 0.25 (≈ 0.537 µM) | > 256 | > 256 | > 256 | > 256 | > 256 | 0.25 (≈ 0.537 µM) | 0.5 (≈ 1.07 µM) | 1 (≈ 2.15 µM) | 0.5 (≈ 1.07 µM)
O=C(Nc1ccc(Cl)cc1)c1cc(Br)cc(Br)c1O | 1 (≈ 2.47 µM) | < 0.03 | 8 (≈ 19.7 µM) | 16 (≈ 39.5 µM) | 16 (≈ 39.5 µM) | 16 (≈ 39.5 µM) | 16 (≈ 39.5 µM) | 0.5 (≈ 1.23 µM) | 1 (≈ 2.47 µM) | 4 (≈ 9.87 µM) | 1 (≈ 2.47 µM)
Cc1ccc(NS(=O)(=O)c2ccc3c(c2)NCC(C)C(=O)S3)c(C)c1 (stereo unspecified) | > 64 | < 0.03 | > 256 | > 256 | > 256 | > 256 | > 256 | > 64 | 16 (≈ 42.5 µM) | 2 (≈ 5.31 µM) | 2 (≈ 5.31 µM)
CCC1Sc2ccc(S(=O)(=O)Nc3ccc(C)cc3C)cc2NC1=O (stereo unspecified) | > 64 | < 0.03 | > 256 | > 256 | > 256 | > 256 | > 256 | > 64 | 4 (≈ 10.6 µM) | 8 (≈ 21.2 µM) | 1 (≈ 2.66 µM)
CCOC(=O)c1c(NC(=O)c2ccc([N+](=O)[O-])o2)sc2c1CCN(C(C)=O)C2 | 1 (≈ 2.45 µM) | 0.06 (≈ 0.147 µM) | 256 (≈ 628 µM) | 128 (≈ 314 µM) | 12 (≈ 29.5 µM) | 32 (≈ 78.5 µM) | 32 (≈ 78.5 µM) | 0.5 (≈ 1.23 µM) | 1 (≈ 2.45 µM) | 4 (≈ 9.82 µM) | 1 (≈ 2.45 µM)
Cc1c(CC(=O)N2CCC[C@H]2C(=O)O)c(=O)oc2c(C)c3occ(-c4ccc(Cl)cc4)c3cc12 | 0.6 (≈ 1.25 µM) | > 64 | > 256 | > 256 | > 256 | > 256 | > 256 | 1 (≈ 2.08 µM) | 0.3 (≈ 0.625 µM) | 0.3 (≈ 0.625 µM) | 0.3 (≈ 0.625 µM)
COC(=O)c1ccccc1NC(=O)c1ccc([N+](=O)[O-])o1 | 2 (≈ 6.89 µM) | 0.06 (≈ 0.207 µM) | 256 (≈ 882 µM) | 128 (≈ 441 µM) | 12 (≈ 41.3 µM) | 32 (≈ 110 µM) | 32 (≈ 110 µM) | 0.5 (≈ 1.72 µM) | 4 (≈ 13.8 µM) | 0.5 (≈ 1.72 µM) | 8 (≈ 27.6 µM)
O=C(Nc1nnc(-c2ccccc2Cl)o1)c1nc2ccccc2s1 | 32 (≈ 89.7 µM) | 0.5 (≈ 1.4 µM) | > 256 | > 256 | > 256 | > 256 | > 256 | 0.5 (≈ 1.4 µM) | 2 (≈ 5.61 µM) | 2 (≈ 5.61 µM) | 2 (≈ 5.61 µM)
O=C1c2cccc3c([N+](=O)[O-])ccc(c23)C(=O)N1Cc1cccnc1 | 8 (≈ 24 µM) | 4 (≈ 12 µM) | > 256 | > 256 | > 256 | > 256 | > 256 | 4 (≈ 12 µM) | 8 (≈ 24 µM) | 2 (≈ 6 µM) | 8 (≈ 24 µM)
Cc1ccc(C)c(NS(=O)(=O)c2ccc3c(c2)NCC(C)C(=O)S3)c1 (stereo unspecified) | > 64 | < 0.03 | > 256 | > 256 | > 256 | > 256 | > 256 | > 64 | 32 (≈ 85 µM) | 16 (≈ 42.5 µM) | 2 (≈ 5.31 µM)
O=C(Nc1nnc(-c2ccc(F)cc2)o1)c1ccc(Cl)s1 | 1.2 (≈ 3.71 µM) | 0.5 (≈ 1.54 µM) | > 256 | > 256 | > 256 | > 256 | > 256 | 0.5 (≈ 1.54 µM) | 1.2 (≈ 3.71 µM) | 1.2 (≈ 3.71 µM) | 1.2 (≈ 3.71 µM)
Cc1c(CC(=O)N[C@@H](C)C(=O)O)c(=O)oc2c(C)c3occ(-c4ccc(Cl)cc4)c3cc12 | 1.25 (≈ 2.75 µM) | > 64 | > 256 | > 256 | > 256 | > 256 | > 256 | 1 (≈ 2.2 µM) | 0.3 (≈ 0.661 µM) | 1.25 (≈ 2.75 µM) | 0.3 (≈ 0.661 µM)
CC[C@@H](C)[C@H](NC(=O)Cc1c(C)c2cc3c(-c4ccc(Cl)cc4)coc3c(C)c2oc1=O)C(=O)O | 2.5 (≈ 5.04 µM) | > 64 | > 256 | > 256 | > 256 | > 256 | > 256 | 1 (≈ 2.02 µM) | 2.5 (≈ 5.04 µM) | 2.5 (≈ 5.04 µM) | 2.5 (≈ 5.04 µM)
Cc1c(CC(=O)N2CCC(C(=O)O)CC2)c(=O)oc2c(C)c3occ(-c4ccc(Cl)cc4)c3cc12 | 2.5 (≈ 5.06 µM) | > 64 | > 256 | > 256 | > 256 | > 256 | > 256 | 1 (≈ 2.02 µM) | 2.5 (≈ 5.06 µM) | 1.25 (≈ 2.53 µM) | 2.5 (≈ 5.06 µM)
Cc1c(CC(=O)N[C@@H](CCCNC(N)=O)C(=O)O)c(=O)oc2c(C)c3occ(-c4ccc(Cl)cc4)c3cc12 | 2.5 (≈ 4.63 µM) | > 64 | > 256 | > 256 | > 256 | > 256 | > 256 | 1 (≈ 1.85 µM) | 2.5 (≈ 4.63 µM) | 2.5 (≈ 4.63 µM) | 1.25 (≈ 2.31 µM)
CSc1ccccc1-c1nnc(NC(=O)c2nc3ccccc3s2)o1 | 4 (≈ 10.9 µM) | 0.5 (≈ 1.36 µM) | > 256 | > 256 | > 256 | > 256 | > 256 | 0.5 (≈ 1.36 µM) | 2 (≈ 5.43 µM) | 2 (≈ 5.43 µM) | 4 (≈ 10.9 µM)
O=C(Nc1nnc(-c2ccc(F)cc2)o1)c1cccc(Cl)c1 | 4 (≈ 12.6 µM) | 0.5 (≈ 1.57 µM) | > 256 | > 256 | > 256 | > 256 | > 256 | 0.5 (≈ 1.57 µM) | 1 (≈ 3.15 µM) | 0.5 (≈ 1.57 µM) | 1 (≈ 3.15 µM)

Reference: ChEMBL document CHEMBL1629439, “High-throughput identification of antibacterials against methicillin-resistant Staphylococcus aureus (MRSA) and the transglycosylase” (Bioorg Med Chem, 2010)
